According to ChEMBL document CHEMBL4689842, “EUbOPEN Chemogenomics Library wave 1” (2021):
Where “and” joins values, the source holds several entries; their conditions need not be identical. Equal values may be shown once.

System: Fibroblast
Assay: Multiplex assay against human fibroblast
Format: toxicity, cell-based
Outline: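 At seeding, live cells were stained with Hoechst33342, BioTracker Green Microtubule Cytoskeleton Dye, MitoTracker Red and Annexin V Alexa Fluor 680. After compound addition they were imaged on a CQ1 microscope at 37°C and 5% CO2, and CellPathfinder machine-learning gating sorted them into Hoechst high-intensity objects or normal cells, with normal cells further split into healthy, pyknosed or fragmented nuclei and pyknosed cells into mitotic or apoptotic. Tubulin, mitochondrial-mass and membrane-permeability phenotypes are given as per cents of cells with healthy nuclei.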

[1] = 12 h, 10 µM, compound concentration 10 uM, replicate 1
[2] = 12 h, 10 µM, compound concentration 10 uM, replicate 2
[3] = 24 h, 10 µM, compound concentration 10 uM, replicate 1
[4] = 24 h, 10 µM, compound concentration 10 uM, replicate 2
[5] = 12 h, 1 µM, compound concentration 1 uM, replicate 1
[6] = 12 h, 1 µM, compound concentration 1 uM, replicate 2
[7] = 24 h, 1 µM, compound concentration 1 uM, replicate 1
[8] = 24 h, 1 µM, compound concentration 1 uM, replicate 2

Cc1sc2c(c1C)C(c1ccc(Cl)cc1)=N[C@@H](CC(=O)OC(C)(C)C)c1nnc(C)n1-2
Population Apoptotic (%) [1]: 71% and 88% | Population Fragmented Nuclei (%) [1]: 38% and 43% | Population Healthy Nuclei (%) [1]: 48% and 40% | Population Hoechst High Intensity Objects (%) [1]: 13% and 14% | Population Membrane Permeable-Phenotype (%) [1]: 7% and 4% | Population Mitochondria Different-Phenotype (%) [1]: 0% | Population Mitotic Cells (%) [1]: 28% and 12% | Population Normal (%) [1]: 86% and 85% | Population Pyknosed Nuclei (%) [1]: 13% and 16% | Population Tubulin-Different-Phenotype (%) [1]: 4% and 0% | Total Cell Count [1]: 368 and 183 | Population Apoptotic (%) [2]: 66% | Population Fragmented Nuclei (%) [2]: 55% and 63% | Population Healthy Nuclei (%) [2]: 39% and 31% | Population Hoechst High Intensity Objects (%) [2]: 24% and 25% | Population Membrane Permeable-Phenotype (%) [2]: 10% and 0% | Population Mitotic Cells (%) [2]: 33% | Population Normal (%) [2]: 75% | Population Pyknosed Nuclei (%) [2]: 6% and 4% | Total Cell Count [2]: 132 and 92 | Population Apoptotic (%) [3]: 73% | Population Fragmented Nuclei (%) [3]: 36% and 29% | Population Healthy Nuclei (%) [3]: 47% and 59% | Population Hoechst High Intensity Objects (%) [3]: 12% and 16% | Population Membrane Permeable-Phenotype (%) [3]: 7% | Population Mitochondria Different-Phenotype (%) [3]: 6% | Population Mitotic Cells (%) [3]: 26% | Population Normal (%) [3]: 87% and 83% | Population Pyknosed Nuclei (%) [3]: 16% and 11% | Population Tubulin-Different-Phenotype (%) [3]: 2% and 1% | Total Cell Count [3]: 183 and 320 | Population Apoptotic (%) [4]: 71% and 66% | Population Fragmented Nuclei (%) [4]: 56% and 42% | Population Healthy Nuclei (%) [4]: 31% and 49% | Population Hoechst High Intensity Objects (%) [4]: 28% and 21% | Population Mitochondria Different-Phenotype (%) [4]: 11% and 14% | Population Mitotic Cells (%) [4]: 28% and 33% | Population Normal (%) [4]: 71% and 78% | Population Pyknosed Nuclei (%) [4]: 12% and 8% | Population Tubulin-Different-Phenotype (%) [4]: 11% | Total Cell Count [4]: 81 and 91

Cc1nc(Nc2n[nH]c3c2CN(C(=O)N[C@H](CN(C)C)c2ccccc2)C3(C)C)c2sccc2n1 [PF-03758309]
Population Apoptotic (%) [5]: 82% | Population Fragmented Nuclei (%) [5]: 33% | Population Healthy Nuclei (%) [5]: 48% | Population Hoechst High Intensity Objects (%) [5]: 13% | Population Membrane Permeable-Phenotype (%) [5]: 6% | Population Mitochondria Different-Phenotype (%) [5]: 2% | Population Mitotic Cells (%) [5]: 17% | Population Normal (%) [5]: 86% | Population Pyknosed Nuclei (%) [5]: 18% | Population Tubulin-Different-Phenotype (%) [5]: 2% | Total Cell Count [5]: 216 | Population Apoptotic (%) [6]: 60% | Population Fragmented Nuclei (%) [6]: 54% | Population Healthy Nuclei (%) [6]: 37% | Population Hoechst High Intensity Objects (%) [6]: 28% | Population Membrane Permeable-Phenotype (%) [6]: 0% | Population Mitochondria Different-Phenotype (%) [6]: 13% | Population Mitotic Cells (%) [6]: 40% | Population Normal (%) [6]: 71% | Population Pyknosed Nuclei (%) [6]: 8% | Population Tubulin-Different-Phenotype (%) [6]: 13% | Total Cell Count [6]: 83 | Population Apoptotic (%) [1]: 62% | Population Fragmented Nuclei (%) [1]: 35% | Population Healthy Nuclei (%) [1]: 51% | Population Hoechst High Intensity Objects (%) [1]: 11% | Population Membrane Permeable-Phenotype (%) [1]: 9% | Population Mitochondria Different-Phenotype (%) [1]: 10% | Population Mitotic Cells (%) [1]: 37% | Population Normal (%) [1]: 88% | Population Pyknosed Nuclei (%) [1]: 12% | Population Tubulin-Different-Phenotype (%) [1]: 32% | Total Cell Count [1]: 240 | Population Apoptotic (%) [2]: 40% | Population Fragmented Nuclei (%) [2]: 57% | Population Healthy Nuclei (%) [2]: 25% | Population Hoechst High Intensity Objects (%) [2]: 39% | Population Membrane Permeable-Phenotype (%) [2]: 0% | Population Mitochondria Different-Phenotype (%) [2]: 20% | Population Mitotic Cells (%) [2]: 60% | Population Normal (%) [2]: 60% | Population Pyknosed Nuclei (%) [2]: 16% | Population Tubulin-Different-Phenotype (%) [2]: 33% | Total Cell Count [2]: 98 | Population Apoptotic (%) [7]: 70% | Population Fragmented Nuclei (%) [7]: 25% | Population Healthy Nuclei (%) [7]: 53% | Population Hoechst High Intensity Objects (%) [7]: 16% | Population Membrane Permeable-Phenotype (%) [7]: 7% | Population Mitochondria Different-Phenotype (%) [7]: 8% | Population Mitotic Cells (%) [7]: 29% | Population Normal (%) [7]: 83% | Population Pyknosed Nuclei (%) [7]: 20% | Population Tubulin-Different-Phenotype (%) [7]: 7% | Total Cell Count [7]: 181 | Population Apoptotic (%) [8]: 75% | Population Fragmented Nuclei (%) [8]: 59% | Population Healthy Nuclei (%) [8]: 33% | Population Hoechst High Intensity Objects (%) [8]: 28% | Population Membrane Permeable-Phenotype (%) [8]: 0% | Population Mitochondria Different-Phenotype (%) [8]: 10% | Population Mitotic Cells (%) [8]: 25% | Population Normal (%) [8]: 71% | Population Pyknosed Nuclei (%) [8]: 6% | Population Tubulin-Different-Phenotype (%) [8]: 0% | Total Cell Count [8]: 82 | Population Apoptotic (%) [3]: 67% | Population Fragmented Nuclei (%) [3]: 30% | Population Healthy Nuclei (%) [3]: 54% | Population Hoechst High Intensity Objects (%) [3]: 20% | Population Membrane Permeable-Phenotype (%) [3]: 15% | Population Mitochondria Different-Phenotype (%) [3]: 6% | Population Mitotic Cells (%) [3]: 32% | Population Normal (%) [3]: 79% | Population Pyknosed Nuclei (%) [3]: 15% | Population Tubulin-Different-Phenotype (%) [3]: 40% | Total Cell Count [3]: 254 | Population Apoptotic (%) [4]: 100% | Population Fragmented Nuclei (%) [4]: 48% | Population Healthy Nuclei (%) [4]: 45% | Population Hoechst High Intensity Objects (%) [4]: 34% | Population Membrane Permeable-Phenotype (%) [4]: 11% | Population Mitochondria Different-Phenotype (%) [4]: 22% | Population Mitotic Cells (%) [4]: 0% | Population Normal (%) [4]: 65% | Population Pyknosed Nuclei (%) [4]: 6% | Population Tubulin-Different-Phenotype (%) [4]: 44% | Total Cell Count [4]: 92
